These results are taken from ChEMBL document CHEMBL4376875, “Synthesis and Biological Evaluation of B-Cell Lymphoma 6 Inhibitors of N-Phenyl-4-pyrimidinamine Derivatives Bearing Potent Activities against Tumor Growth” (J Med Chem, 2020).

SMILES strings stand for the structures. Calls of active or inactive are those of the source. The rule behind the calls is not given here.

In data set [1] the test system is SUD4. Nature of the data set: Antiproliferative activity against human SUDHL4 cells assessed as reduction in living cells incubated for 48 hrs by Edu based flow cytometry analysis. It is filed as functional, cell-based. Summed up: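 SUDHL4 cells were treated for 48 h, then pulsed with 10 μM EdU for 2 h, fixed, permeabilized and stained with EdU/Alexa Fluor Azide 488 for 30 min. Living and S-phase cells were counted by flow cytometry. Triplicate.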

For data set [2], the species on record is Mus musculus. The settings on record: C57BL/6, 10 mg/kg.
Data set [3] deals with SUD4. Kind of data set: Antitumor activity against human SUDHL4 cells xenografted in SCID mouse assessed as reduction in Ki67 expression in tumor at 5 mg/kg, iv administered 3 days once for 15 days by Ki67-staining based immunohistochemistry. It is filed as functional, organism-based. Summed up: (§1)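 Male SCID mice, 6 weeks old, received 1 × 10⁷ SUDHL4 cells s.c. At about 100 mm³, mice were randomized (n = 7) to vehicle (20% 2-hydroxypropyl-β-cyclodextrin) or 5 or 10 mg/kg every 3 days i.v. for 15 days. Body weight and caliper volume (L × W² × 0.52) were recorded every 3 days. At sacrifice, tissues were fixed in 4% paraformaldehyde and paraffin-embedded for H&E or Ki67 IHC. Tumor mRNA was assayed by qPCR.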
(In general: A xenograft is tissue or cells of one species grown in another, often human tumour cells in immunodeficient mice.)

The test system of data set [4] is Mus musculus. Nature of the data set: Upregulation of CD69 mRNA expression in SCID mouse xenografted with human SUDHL4 cells at 5 to 10 mg/kg, iv administered 3 days once for 15 days by qPCR analysis. The data set is classed as functional, organism-based. Summed up: as §1
Data set [5] relates to SUD4. Kind of data set: Antiproliferative activity against human SUDHL4 cells assessed as living cells and S phase cells at 1.25 uM incubated for 48 hrs by Edu based flow cytometry analysis (reference value: 48.3%). In general terms: A flow cytometer gives signals particle by particle.
Data set [6] has as its system Toledo. Nature of the data set: Effect on CD80 mRNA expression in BCL6-negative human Toledo cells at 1.25 to 5 uM incubated for 24 hrs by RT-PCR analysis. The data set is classed as functional, cell-based. Summed up: (§2)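 Toledo cells (BCL6-independent) were exposed to 1.25, 2.50 or 5.00 μM for 24 h, then mRNA was collected. Target-gene transcripts were quantified by real-time quantitative PCR against vehicle control.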

Data set [7] in a line: Metabolic stability in human liver assessed as intrinsic clearance. The settings on record: read-out: CLH. The data set is classed as ADME, tissue-based. The method in brief:
(§3)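 Incubation with human liver microsomes. Intrinsic clearance was scaled to liver using 45 mg microsomal protein per g liver and 20 g liver per kg body weight. Half-life was also determined.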

Data set [8] has as its system Toledo. Nature of the data set: Effect on CD69 mRNA expression in BCL6-negative human Toledo cells at 1.25 to 5 uM incubated for 24 hrs by RT-PCR analysis. It is filed as functional, cell-based. Summed up:
as §2

Data set [9] is described as follows: Toxicity in SCID mouse xenografted with human SUDHL4 cells assessed as adverse effect on liver morphology at 5 to 10 mg/kg, iv administered 3 days once for 15 days by H and E staining analysis. It is filed as organism-based. The settings on record: in vivo. Summed up: as §1
Data set [10] deals with SUD4. Kind of data set: Induction of apoptosis in human SUDHL4 cells incubated for 48 hrs by annexin V-FITC and propidium iodide staining based flow cytometry analysis. It is filed as functional, cell-based.
The subject of data set [11] is Toledo. Nature of the data set: Effect on CXCR4 mRNA expression in BCL6-negative human Toledo cells at 1.25 to 5 uM incubated for 24 hrs by RT-PCR analysis. It is filed as functional, cell-based. The method in brief:
as §2

Data set [12] can be described thus: Cytotoxicity against HAF cells assessed as reduction in cell viability incubated for 72 hrs by CCK8 assay. The settings on record: Homo sapiens. (Formazan colour is commonly taken as a measure of viable cells.)
In data set [13] the test system is Toledo. Nature of the data set: Effect on p53 mRNA expression in BCL6-negative human Toledo cells at 1.25 to 5 uM incubated for 24 hrs by RT-PCR analysis. It is filed as functional, cell-based. Summed up:
as §2

Data set [14] concerns SUD4. Nature of the data set: Induction of apoptosis in human SUDHL4 cells assessed as early apoptotic cells at 0.625 uM incubated for 48 hrs by annexin V-FITC and propidium iodide staining based flow cytometry analysis (reference value: 2.62%). The data set is classed as functional.
A short description of data set [15]: Metabolic stability in human liver microsomes assessed as intrinsic clearance per mg of protein. It is filed as ADME, Microsome. The settings on record: read-out: CLH. The method in brief: as §3
Data set [16] in a line: Protein binding in human plasma. The data set is classed as ADME, cell-free. The settings on record: read-out: PPB (converted). Summed up: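 Human plasma protein binding was measured by a contract laboratory.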
Data set [17] is described as follows: Toxicity in SCID mouse xenografted with human SUDHL4 cells assessed as adverse effect on kidney morphology at 5 to 10 mg/kg, iv administered 3 days once for 15 days by H and E staining analysis. It is filed as organism-based. The settings on record: in vivo. The method in brief: as §1
Data set [18] concerns SUD4. Kind of data set: Induction of apoptosis in human SUDHL4 cells assessed as late apoptotic cells at 1.25 uM incubated for 48 hrs by annexin V-FITC and propidium iodide staining based flow cytometry analysis (reference value: 1.39%). It is filed as functional.

The term IC50 denotes the concentration that gives 50% inhibition.

Turning to `COc1cc(Nc2nc(N3C[C@@H](C)N[C@@H](C)C3)ncc2F)ccc1NC(=O)c1ccc(C2=CCCC2)s1`, the Activity entry in the data set with SUD4 [1] was “Dose-dependent effect”; in the data set on SUD4 [5], 12.5%; in data set [9] it was “Non-Toxic”; in the data set on SUD4 [10], “Dose-dependent effect”; in the data set on SUD4 [14], 3.42%; in [17], “Non-Toxic”. The Activity with SUD4 [18] is 12.5%. For the same molecule, in the data set filed under Mus musculus [2], the inhibition entry is “Active”. The outcome in the data set on SUD4 [3] and with Mus musculus [4] was Active. In addition, the outcome in the data set with Toledo [6], with Toledo [8], with Toledo [11] and in the data set on Toledo [13] was inactive. The CLint scaled in data set [7] is below 38 mL/min/kg. For the same molecule, in [12], the half-inhibitory concentration (IC50) was 26.4 µM. Moreover, the microsomal CLint in [15] is below 9.6 µL/min/mg. Further, the fraction unbound in data set [16] is 0.076.
